Reference: ChEMBL document CHEMBL1129950, “Structural requirements for binding of anandamide-type compounds to the brain cannabinoid receptor” (J Med Chem, 1997)

Assays:
Cannabinoid receptor 1 [1] = molecular target: Cannabinoid receptor 1 (Rattus norvegicus, UniProt P20272); assay: In vitro binding affinity was determined against rat brain Cannabinoid receptor 1
Method in brief: (§1)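 Drug was serially diluted in 5 mg/mL fatty-acid-free BSA. Final 1 mL held 45 mM Tris-HCl, 2.7 mM MgCl2, 0.9 mM EDTA and 0.58 mg BSA. Incubation was 30 °C, 90 min. Bound ligand was separated by centrifugation, and pellet tips were scintillation-counted. Ki came from displacement.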

Cannabinoid receptor 1 [2] = molecular target: T1, Cannabinoid receptor 1 (Homo sapiens, UniProt P21554); assay: Binding affinity against the cannabinoid receptor in the presence of PMSF
Cannabinoid receptor 1 [3] = molecular target: T1, Cannabinoid receptor 1; assay: Binding affinity against the Cannabinoid receptor 1 in the presence of PMSF (experiment 2)
Cannabinoid receptor 1 [4] = molecular target: T1, Cannabinoid receptor 1; assay: Binding affinity against the cannabinoid receptor (expt 1)
Method in brief: as §1, with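 “Whole rat brain synaptosomal membranes (2.4-3.8 µg protein) were competed against 38-48 fmol [3H]HU-243. Drug” for “Drug”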

Cannabinoid receptor 1 [5] = molecular target: T1, Cannabinoid receptor 1; assay: Binding affinity against the cannabinoid receptor in the presence of PMSF (expt 3)
Cannabinoid receptor 1 [6] = molecular target: T1, Cannabinoid receptor 1; assay: Binding affinity against the cannabinoid receptor in the presence of PMSF (expt 1)
Cannabinoid receptor 1 [7] = molecular target: T1, Cannabinoid receptor 1; assay: Binding affinity against the cloned human Cannabinoid receptor 1
Cannabinoid receptor 1 [8] = molecular target: T1, Cannabinoid receptor 1; assay: Binding affinity against the cannabinoid receptor
Method in brief: as §1, with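 “Whole rat brain synaptosomal membranes (2.4-3.8 µg protein) were competed against 38-48 fmol [3H]HU-243. Drug” for “Drug”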

Cannabinoid receptor 1 [9] = molecular target: T1, Cannabinoid receptor 1; assay: Binding affinity against the cannabinoid receptor in the presence of PMSF (experiment 2)
Cannabinoid receptor 1 [10] = molecular target: T1, Cannabinoid receptor 1; assay: Binding affinity against the cloned human Cannabinoid receptor 1; no activity

Sequence of Cannabinoid receptor 1 (Rattus norvegicus, UniProt P20272) (P20272 whole entry): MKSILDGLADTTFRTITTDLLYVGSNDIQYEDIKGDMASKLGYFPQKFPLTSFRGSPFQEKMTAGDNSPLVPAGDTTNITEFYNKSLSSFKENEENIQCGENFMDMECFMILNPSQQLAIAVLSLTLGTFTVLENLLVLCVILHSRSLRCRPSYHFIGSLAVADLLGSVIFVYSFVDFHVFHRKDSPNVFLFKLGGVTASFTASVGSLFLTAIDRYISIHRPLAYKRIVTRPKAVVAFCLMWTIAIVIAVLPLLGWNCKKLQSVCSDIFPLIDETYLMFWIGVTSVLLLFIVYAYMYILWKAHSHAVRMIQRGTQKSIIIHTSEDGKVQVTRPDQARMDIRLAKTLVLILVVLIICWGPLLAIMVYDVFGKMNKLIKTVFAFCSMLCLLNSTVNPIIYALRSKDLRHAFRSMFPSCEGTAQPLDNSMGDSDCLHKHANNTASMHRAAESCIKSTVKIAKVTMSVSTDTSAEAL
T1 sequence (P21554 whole entry): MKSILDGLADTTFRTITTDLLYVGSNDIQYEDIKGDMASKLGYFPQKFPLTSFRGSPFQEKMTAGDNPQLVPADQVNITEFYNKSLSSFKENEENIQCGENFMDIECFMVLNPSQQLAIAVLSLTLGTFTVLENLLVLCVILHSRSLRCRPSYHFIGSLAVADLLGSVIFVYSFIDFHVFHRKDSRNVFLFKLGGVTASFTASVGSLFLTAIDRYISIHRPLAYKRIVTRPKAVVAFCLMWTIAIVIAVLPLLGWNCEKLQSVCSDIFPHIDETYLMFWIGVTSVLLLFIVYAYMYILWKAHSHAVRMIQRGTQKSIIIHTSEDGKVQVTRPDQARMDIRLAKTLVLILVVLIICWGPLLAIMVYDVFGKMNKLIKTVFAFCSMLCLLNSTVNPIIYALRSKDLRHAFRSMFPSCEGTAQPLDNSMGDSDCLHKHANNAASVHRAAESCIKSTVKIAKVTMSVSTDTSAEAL

| Compound | Ki (Cannabinoid receptor 1 [1]; read-out: Ki) [nM] | also measured |
| --- | --- | --- |
| CCCCC/C=C\C/C=C\C/C=C\C/C=C\CCCC(=O)NCC(=O)O [ARACHIDONOYL GLYCINE] | > 10000 |  |
| CCCCC/C=C\C/C=C\C/C=C\C/C=C\CCCC(=O)NCCC(C)C | 575 | Ki (Cannabinoid receptor 1 [2]): 1860 nM |
| CCCCC/C=C\C/C=C\C/C=C\C/C=C\CCCC(=O)N(CCC)CCO | > 10000 |  |
| CCCCC/C=C\C/C=C\C/C=C\C/C=C\CCCC(=O)NC(C)(C)CC | 447 |  |
| CCCCC/C=C\C/C=C\C/C=C\C/C=C\CCCC(=O)N(C)CCO | > 10000 | Ki (Cannabinoid receptor 1 [3]): 4980 nM; Ki (Cannabinoid receptor 1 [4]): 5240 nM |
| CCCCC/C=C\C/C=C\C/C=C\C/C=C\CCCC(=O)N(CC)CC | > 1000 |  |
| CCCCC/C=C\C/C=C\C/C=C\C/C=C\CCCC(=O)N(C)C | > 1000 |  |
| CCCCC/C=C\C/C=C\C/C=C\C/C=C\CCC(C)(C)C(=O)NC(C)C | 7.2 |  |
| CCCCC/C=C\C/C=C\C/C=C\C/C=C\CCC(C)C(=O)NCCO (configuration not stated) |  | Ki (Cannabinoid receptor 1 [5]): 53 nM; Ki (Cannabinoid receptor 1 [6]): 53 nM |
| CCCCC/C=C\C/C=C\CCCCCCCC(=O)NCCO (stereo in doubt; 37) [LINOLEOYLETHANOLAMIDE] |  | Ki (Cannabinoid receptor 1 [7]): > 41400 nM |
| CCCCC/C=C\C/C=C\C/C=C\C/C=C\CCCC(=O)NCCN(CC)CC | > 1000 |  |
| CCCCC/C=C\C/C=C\C/C=C\C/C=C\CCC(C)(C)C(=O)N[C@H](C)CO | 31.1 |  |
| CCCCC/C=C\C/C=C\C/C=C\C/C=C\CCC(C)C(=O)NCCC (configuration not stated) | 7.4 |  |
| CCCCC/C=C\C/C=C\C/C=C\CCCCCCC(=O)NCCO |  | Ki (Cannabinoid receptor 1 [8]): 598 nM |
| CCCCC/C=C\C/C=C\C/C=C\C/C=C\CCC(C)C(=O)NC(C)C (configuration not stated) | 8.4 |  |
| CCCCC/C=C\C/C=C\C/C=C\C/C=C\CCCC(=O)NC(C)(C)C | 139 |  |
| CCCCC/C=C\C/C=C\C/C=C\C/C=C\CCCC(=O)NCCOP(=O)(O)O | 191 |  |
| CCCCC/C=C\C/C=C\C/C=C\C/C=C\CCCC(=O)NC(C)C(O)c1ccccc1 (configuration not stated) | > 1000 |  |
| CCCCC/C=C\C/C=C\C/C=C\C/C=C\CCC(C)(C)C(=O)NCCO | 25.5 | Ki (Cannabinoid receptor 1 [9]): 47 nM; Ki (Cannabinoid receptor 1 [6]): 47 nM; Ki (Cannabinoid receptor 1 [8]): 41 nM |
| CCCCC/C=C\C/C=C\C/C=C\C/C=C\CCC(C)(C)C(=O)N[C@@H](C)CO | 191 |  |
| CCCCC/C=C\C/C=C\C/C=C\C/C=C\CCCC(=O)NCCCO |  | Ki (Cannabinoid receptor 1 [7]): 364 nM; Ki (Cannabinoid receptor 1 [2]): 189 nM; Ki (Cannabinoid receptor 1 [8]): 13 nM |
| CC/C=C/C/C=C\C/C=C\CCCCCCCCCC(=O)NCCO | > 10000 |  |
| CCCCC/C=C\C/C=C\C/C=C\C/C=C\CCCC(=O)NC(C)C | 13.6 |  |

| Compound | Ki (Cannabinoid receptor 1 [1]; read-out: Ki) [nM] | also measured |
| --- | --- | --- |
| CC/C=C/C/C=C\C/C=C\CCCCCCCC(=O)NCCO |  | Ki (Cannabinoid receptor 1 [1]): Not Active |
| CCCCC/C=C\C/C=C\C/C=C\C/C=C\CCCC(=O)NC(CO)C(=O)O (configuration not stated) | > 10000 |  |
| CCCCC/C=C\C/C=C\C/C=C\C/C=C\CCCC(=O)N[C@@H](C)CC | 377 |  |
| CCCCC/C=C\C/C=C\C/C=C\C/C=C\CCCC(N)=O [ARACHIDONAMIDE] | > 1000 | Ki (Cannabinoid receptor 1 [7]): 9600 nM |
| CCCCCCCC/C=C\CCCCCCCCCC(=O)NCCO | > 1000 | Ki (Cannabinoid receptor 1 [9]): > 10000 nM |
| CCCCC/C=C\C/C=C\C/C=C\C/C=C\CCC(C)(C)C(=O)NCCC | 6.9 |  |
| CCCCC/C=C\C/C=C\CCCCCCCCCC(=O)NCCO | 1500 |  |
| CCCCC/C=C\C/C=C\C/C=C\C/C=C\CCCC(=O)N[C@H](C)CC | 240 |  |
| CC/C=C/C/C=C\C/C=C\C/C=C\C/C=C/CCCC(=O)NCCO | 162 | Ki (Cannabinoid receptor 1 [9]): 1470 nM |
| CCCCC/C=C\C/C=C\C/C=C\C/C=C\CCCC(=O)NO | > 1000 |  |
| CCCCC/C=C\C/C=C\C/C=C\C/C=C\CCCC(=O)NCCOC | 85.2 | Ki (Cannabinoid receptor 1 [2]): 1820 nM; Ki (Cannabinoid receptor 1 [8]): 650 nM |
| CCCCCCCCCCCCCCCC(=O)NCCO [PALMIDROL] |  | Ki (Cannabinoid receptor 1 [1]): Not Active; Ki (Cannabinoid receptor 1 [10]): Not Active |
| CCCCC/C=C\C/C=C\C/C=C\C/C=C\CCCC(=O)NCCCCC | > 1000 |  |
| CCCCC/C=C\C/C=C\C/C=C\C/C=C\CCCC(=O)NC(C)(C)CO | 162 |  |
| CC/C=C/C/C=C\C/C=C\C/C=C\C/C=C\C/C=C/CCC(=O)NCCO |  | Ki (Cannabinoid receptor 1 [7]): 12200 nM |
| CCCCC/C=C\C/C=C\C/C=C\C/C=C\CCCC(=O)NCCC | 11.7 | Ki (Cannabinoid receptor 1 [8]): 7.3 nM |
| CCCCC/C=C\C/C=C\C/C=C\C/C=C\CCCC(=O)N(CC)CCO | > 10000 |  |
| CCCCC/C=C\C/C=C\C/C=C\C/C=C\CCC(C)(C)C(=O)NC[C@H](C)O | 46.6 |  |
| CC/C=C/C/C=C\C/C=C\C/C=C\CCCCC(=O)NCCO | > 1000 |  |
| CCCCCC#CCC#CCC#CCC#CCCCC(=O)NCCO |  | Ki (Cannabinoid receptor 1 [1]): Not Active |
| CCCCC/C=C\C/C=C\C/C=C\C/C=C\CCCC(=O)NCCCC | 236 | Ki (Cannabinoid receptor 1 [8]): 30 nM |
| CCCCC/C=C\C/C=C\C/C=C\C/C=C\CCCC(=O)NC | 60 |  |
